Results of several laboratories.
Compare with care: the assays were run in different laboratories.
Organism: Escherichia coli
Effect on: microbial growth

Compound	method	cell line	strain	time	notes	MIC
Cc1ccc2nc(-c3cccc([N+](=O)[O-])c3)[nH]c2c1	broth dilution	–	ATCC25922	–	–	256 µg/mL
N=C(N)c1ccc(OCc2cc(COc3ccc(C(=N)N)cc3)cc(-c3ccccc3)c2)cc1	–	–	BW25113	–	–	≥ 100 µg/mL
CCCCCCC#Cc1cncc(-c2nnc(SCc3ccc([N+](=O)[O-])o3)n2C2CC2)c1	–	–	–	–	–	≥ 20 µg/mL
CC(C)(O/N=C(\C(=O)N[C@@H]1C(=O)N2C(C(=O)[O-])=C(C[n+]3ccccc3)CS[C@H]12)c1csc(N)n1)C(=O)O	broth dilution	–	ATCC25922	–	–	0.25 µg/mL
Cc1cc(C#N)ccc1C(=O)Nc1ccc(C(=O)N[C@@H](CC(N)=O)C(=O)Nc2ccc(C(=O)Nc3ccc(C(=O)Nc4ccc(C(=O)O)cc4)c(O)c3OC(C)C)cc2)cc1	–	–	DSM1116	–	–	0.5 µg/mL
O=C1NN=C(N=Cc2ccccc2O)C1=NNn1c(-c2ccccc2)nc2ccccc2c1=O	broth dilution	–	–	24 h	–	55.4 µM
CC(=O)Nc1ccc(C(=O)Nc2ccc(C(=O)N[C@@H](CC(N)=O)C(=O)Nc3ccc(C(=O)Nc4ccc(C(=O)Nc5ccc(C(=O)O)cc5)c(O)c4OC(C)C)cc3)cc2)cc1	–	–	DSM1116	–	–	16 µg/mL
CSc1ccc(-c2nc3ccccc3[nH]2)cc1	broth dilution	–	ATCC25922	–	–	64 µg/mL
O=[N+]([O-])c1ccc(-c2nc3cc(Cl)ccc3[nH]2)o1	broth dilution	–	ATTC25922	–	–	8 µg/mL
N=C(N)c1ccc(OCc2cc(Br)cc(COc3ccc(C(=N)N)cc3)c2)cc1	broth dilution	–	ATCC25922	–	–	100 µg/mL
CC(C)Oc1c(NC(=O)c2ccc(NC(=O)[C@H](CC(N)=O)NC(=O)c3ccc(NC(=O)c4ccc(NC(N)=O)cc4)cc3)cc2)ccc(C(=O)Nc2ccc(C(=O)O)cc2)c1O	–	–	DSM1116	–	–	0.5 µg/mL
c1ccc2c(-c3nc4ccccc4[nH]3)c3ccccc3cc2c1	broth dilution	–	ATCC25922	–	–	64 µg/mL
CCCCCCC/C=C/C(=O)N1C(=O)/C(=C(\O)c2ccc(OCOCCOC)cc2)C(=O)C1CC(C)C (stereo not drawn)	–	K12	K12	–	–	> 200 µg/mL
Cc1ccc(C)n1-c1ccc(C(=O)NNC=O)cc1	broth dilution	–	ATCC10536	18 h	–	31.2 µg/mL
C=CCn1c(-c2ccc(Cl)c(Cl)c2)nc2ccccc21	broth dilution	–	ATCC25922	–	–	64 µg/mL
C[C@H](CCC(=O)NCCCNCCCCNCCCN)[C@H]1CCC2=C3CC[C@@H]4C[C@H](O)CC[C@]4(C)[C@H]3C[C@H](O)[C@@]21C	broth dilution	–	MG1655	20 h	–	64 µg/mL
Cc1c(CN(C)C(=O)/C=C/c2cnc3c(c2)CC(CCN)C(=O)N3)oc2ccccc12.Cl (stereo not drawn)	broth dilution	–	BAA2469	–	clinical isolate	2 µg/mL
O=[N+]([O-])c1ccc(O)c2ncccc12	broth dilution	–	ATCC25922	–	–	2 µg/mL
Cc1ccc(C)n1-c1ccc(-c2nnc(-c3c(Cl)cccc3Cl)[nH]2)cc1	broth dilution	–	ATCC10536	18 h	–	62.5 µg/mL
O=C1NN=C(N=Cc2ccc(O)c(O)c2)C1=NNn1c(-c2ccccc2)nc2ccccc2c1=O	broth dilution	–	–	24 h	–	53.5 µM
Brc1ccc(NCc2ccc(Oc3ccccn3)cc2)cc1	–	–	–	–	–	> 25 µg/mL
N=C(N)c1ccc(OCc2ccc(COc3ccc(C(=N)N)cc3)cc2)cc1	–	–	BW25113	20 h	–	> 200 µg/mL
C/C(O)=C1\C(=O)C(CC(C)C)N(C(=O)C=Cc2ccccc2)C1=O (stereo not drawn)	–	K12	K12	–	–	> 200 µg/mL
O=C(CCCCCC[P+](c1ccccc1)(c1ccccc1)c1ccccc1)Nc1cc(O)c(O)c(O)c1.[Br-]	broth dilution	–	ATCC25922	18 h	–	> 32 µg/mL
CC(C)Oc1c(NC(=O)c2ccc(NC(=O)[C@H](CC(N)=O)NC(=O)c3ccc(NC(=O)c4ccc(C#N)cc4)cc3)cc2)ccc(C(=O)Nc2ccc(C(=O)O)cc2)c1O	–	–	ATCC25922	–	–	0.02 µg/mL
CCCCCC(=O)Oc1c(C)c(O)c(C(=O)/C=C/c2ccccc2)c(OC)c1C	broth dilution	–	ATCC25922	–	–	5000 µg/mL
CC(C)Oc1c(-n2cc(-c3ccc(NC(=O)C(CC(N)=O)NC(=O)c4ccc(NC(=O)c5ccc(C#N)cc5)cc4)cc3)nn2)ccc(C(=O)Nc2ccc(C(=O)O)cc2)c1O (stereo not drawn)	–	–	DSM1116	–	–	0.06 µg/mL

Compound	method	cell line	strain	time	notes	MIC
NC1CCCCc2c1[nH]c1cc(Cl)c(Cl)cc21 (stereo not drawn)	broth dilution	–	ATCC25922	–	–	8 µg/mL
CCCCCCC#Cc1cncc(-c2nnc(SCc3ccc(Cl)c(F)c3)n2C)c1	–	–	–	–	–	≥ 20 µg/mL
COc1c(C)c(OC)c(C(=O)/C=C/c2ccccc2)c(OC)c1C	broth dilution	–	ATCC25922	–	–	5000 µg/mL
CN[C@H](CC(C)C)C(=O)N[C@H]1C(=O)N[C@@H](CC(N)=O)C(=O)N[C@H]2C(=O)N[C@H]3C(=O)N[C@H](C(=O)N[C@H](C(=O)O)c4cc(O)cc(O)c4-c4cc3ccc4O)[C@H](O)c3ccc(c(Cl)c3)Oc3cc2cc(c3O[C@@H]2O[C@H](CO)[C@@H](O)[C@H](O)[C@H]2O[C@H]2C[C@](C)(N)[C@H](O)[C@H](C)O2)Oc2ccc(cc2Cl)[C@H]1O	broth dilution	–	ATCC25922	18 h	–	> 32 µg/mL
Oc1ccc(Br)cc1-c1nc2ccccc2[nH]1	broth dilution	–	ATCC25922	–	–	64 µg/mL
CCCCCCCCCC(=O)Oc1c(C)c(O)c(C(=O)/C=C/c2ccccc2)c(OC)c1C	broth dilution	–	ATCC25922	–	–	5000 µg/mL
CC1=NN(CNc2c(O)c(S(=O)(=O)O)cc3ccccc23)C(=O)C1=NNn1c(-c2ccccc2)nc2ccccc2c1=O	broth dilution	–	–	24 h	–	41.8 µM
O=C(Nc1ncc([N+](=O)[O-])s1)c1cc2ccccc2s1	–	–	–	–	–	< 50 µM
NC1CCc2c1[nH]c1ccc(Cl)c(Cl)c21 (stereo not drawn)	broth dilution	–	ATCC25922	–	–	16 µg/mL
N=C(N)c1cccc(OCCCCCOc2cccc(C(=N)N)c2)c1	broth dilution	–	BW25113	–	–	> 200 µg/mL
CCCCCCC/C=C/C(=O)N1C(=O)/C(=C(/C)O)C(=O)C1Cc1ccc(OC(C)(C)C)cc1 (stereo not drawn)	–	K12	K12	–	–	> 200 µg/mL
N=C(N)c1ccc(OCCCCCCCCOc2ccc(C(=N)N)cc2)cc1	broth dilution	–	BW25113	–	–	> 25 µg/mL
Cc1cc(=O)[nH]n1C(=O)c1ccc(-n2c(C)ccc2C)cc1	broth dilution	–	ATCC10536	18 h	–	250 µg/mL
CC(C)Oc1c(NC(=O)c2ccc(NC(=O)[C@H](CC(N)=O)NC(=O)c3ccc(NC(=O)c4ccc(C#N)c(Cl)c4)cc3)cc2)ccc(C(=O)Nc2ccc(C(=O)O)cc2)c1O	–	–	DSM1116	–	–	< 0.03 µg/mL
O=c1[nH]cc(F)c(=O)[nH]1	broth dilution	–	–	24 h	–	> 32 µg/mL
N=C(N)c1ccc(OCCCCCCCCCCCOc2ccc(C(=N)N)cc2)cc1	broth dilution	–	BW25113	–	–	> 25 µg/mL
CC(C)Oc1c(NC(=O)c2ccc(NC(=O)[C@H](CC(N)=O)NC(=O)c3ccc(NC(=O)c4ccc(N)cc4)cc3)cc2)ccc(C(=O)Nc2ccc(C(=O)O)cc2)c1O	–	–	DSM1116	–	–	2 µg/mL
C[C@H]1[C@H](NC(=O)/C(=N\OC(C)(C)C(=O)O)c2csc(N)n2)C(=O)N1S(=O)(=O)O	agar dilution	–	ATCC25	–	–	0.06 µg/mL
Cc1ccc2nc(-c3cccc(O)c3)[nH]c2c1	broth dilution	–	ATCC25922	–	–	64 µg/mL
N=C(N)c1cccc(OCc2ccc(COc3cccc(C(=N)N)c3)cc2)c1	broth dilution	–	BW25113	–	–	> 200 µg/mL
c1ccc(NCc2ccc(Oc3ccccn3)cc2)cc1	–	–	–	–	–	> 25 µg/mL
Cc1ccc2nc(-c3cccnc3)[nH]c2c1	broth dilution	–	ATCC25922	–	–	128 µg/mL
O=C(CCc1ccc(O)c(O)c1)NCCCCCCCC[P+](c1ccccc1)(c1ccccc1)c1ccccc1.[Br-]	broth dilution	–	ATCC25922	18 h	–	> 32 µg/mL
N=C(N)c1ccc(OCCCCCOc2ccc(C(=N)N)cc2)cc1	broth dilution	–	ATCC25922	–	–	200 µg/mL
CC(C)Oc1c(NC(=O)c2ccc(NC(=O)[C@H](CC(N)=O)NC(=O)c3ccc(NC(=O)C(C)Oc4ccccc4)cc3)cc2)ccc(C(=O)Nc2ccc(C(=O)O)cc2)c1O (stereo partly drawn)	–	–	DSM1116	–	–	> 64 µg/mL
Brc1cccc(NCc2ccc(Oc3ccccn3)cc2)c1	–	–	–	–	–	> 50 µg/mL
Cc1ccc2nc(-c3ccc(N(C)C)cc3)[nH]c2c1	broth dilution	–	ATCC25922	–	–	64 µg/mL
